# Only some compounds are listed: those with a hit (about 6.8% of all), similar ones and a draw of the others.
# PHOSPHO1 inh: PubChem AID 1565; recombinant PHOSPHO1, absorbance phosphatase assay; inhibition, % at 13.3 µM; 1.1% of 290,000 active; in the data active means inhibition above about 60%
# Target sequence (Q8TCT1 whole entry, looked up): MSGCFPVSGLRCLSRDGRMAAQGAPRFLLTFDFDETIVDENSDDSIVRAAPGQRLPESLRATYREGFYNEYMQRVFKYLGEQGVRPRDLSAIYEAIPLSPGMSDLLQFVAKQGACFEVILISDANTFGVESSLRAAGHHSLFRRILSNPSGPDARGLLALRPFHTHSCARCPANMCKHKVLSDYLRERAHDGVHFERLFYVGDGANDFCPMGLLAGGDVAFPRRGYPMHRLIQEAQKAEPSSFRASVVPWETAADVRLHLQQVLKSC
# core dimer inh: inhibitors of HCV core protein dimerization, primary screen, biochemical, TR-FRET, high-throughput; TR-FRET GST/Flag-core106 dimerization, 1536-well; inhibition, % at 5 µM; 0.33% of 300,000 active; AID 1899, 2009;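 active means inhibition above the mean of all tested compounds plus 3 SD, set per screening campaign, cut at about 45% in these data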
#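 Assay system – GST-tagged and Flag-tagged HCV core protein residues 1-106 · Quantity – core106 proteins, GST 13.5 nM and Flag 17 nM · Benchmarks – unlabelled core106 and no-GST-core106 wells · Read-out basis – percent inhibition of core106 dimerization signal · Detection – time-resolved FRET, ex 340 nm, em 617 and 671 nm · Schedule – 4 h at 22.5 °C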
# AI-2 QS mod: Vibrio harveyi AI-2 quorum sensing modulators, primary screen, JMH597 strain, luminescence/OD600 ratio | AID 2094, 2009 | 0.4% of 300,000 active | Vibrio harveyi JMH597 AI-2 luminescence/OD600 ratio, 9 h; stronger effect = lower value; strain lacks LuxN and CqsS sensors; 0 = neutral-control median | activity change, % at 7.5 µM; in the data active means activity change below about -75%, passing the limit was not always enough;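 further: luminescence divided by OD600 gain over 9 h not by final OD600 alone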
# HSF1 inhib: HSF1 inhibitors in luciferase reporter cells, primary screen, cell-based, NIH3T3, luminescence; NIH3T3-HGL HSE-luciferase, MG132-induced, luminescence 8 h; stronger effect = lower value; activity change, negative = inhibition, % at 7.5 µM (by protocol); 0.77% of 300,000 active; AID 2098, 2009;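 active means more than half of replicate wells show activity change below -50%, luminescence cut by over half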;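 further: luciferase reports HSF-1 transcriptional activity via heat shock element; 0% = median of DMSO wells and -100% = zero luminescence signal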
# HSF-1 act: HSF-1 activators, primary screen, NIH3T3-HGL cells, MG132 stress, luminescence, single point. 1.7% of 300,000 active. activation, % at 9 µM. NIH3T3-HGL HSF-1 luciferase reporter, 8 h; 100% = twice DMSO control signal. AID 504408, 2011;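 active means mean replicate activation of at least 50% with a set share of replicates each reaching 50%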;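 further: 0% = median of the neutral control wells and 100% = twice that signal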
# ALR H2O2 inh: inhibitors of human ALR sulfhydryl oxidase, primary screen, biochemical, H2O2 detection, HRP-luminol luminescence, single point | inhibition, % (test concentration not listed) | 3.8% of 290,000 active | purified ALR, DTT oxidation;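 active means mean replicate inhibition above about 79%, with every replicate also reaching it, limit read from the data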
# Target sequence (P55789 whole entry, looked up): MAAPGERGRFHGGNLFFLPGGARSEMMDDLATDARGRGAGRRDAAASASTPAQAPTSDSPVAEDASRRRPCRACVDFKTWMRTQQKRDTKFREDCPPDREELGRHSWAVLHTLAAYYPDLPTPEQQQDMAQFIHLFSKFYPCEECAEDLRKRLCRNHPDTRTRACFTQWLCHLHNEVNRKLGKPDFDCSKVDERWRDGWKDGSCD
# Active calls of the source: *; ? = inconclusive; / = no result given.
SMILES,PHOSPHO1 inh,core dimer inh,AI-2 QS mod,HSF1 inhib,HSF-1 act,ALR H2O2 inh
CN(Cc1cccnc1)C(=O)c1ccc2nc(Cc3ccccc3F)oc2c1,-69.4,-8.9,-56.7,16.8,18.3,96.8*
Cc1ccc(-n2nc3c(=O)n(CCCC(=O)NCc4ccco4)nc(C)c3c2C)cc1,64.0*,-95.6,13.9,2.7,15.5,/
CC(C)c1ccc2c(c1)C1Cc3ccccc3C1N2 (configuration not stated),-7.1,10.4,24.0,26.0,18.8,0.2
Cc1nnc2n1N=C(c1ccc(F)cc1F)CS2,/,/,/,/,/,16.3
COc1ccccc1Nc1nc2c(s1)CCC2,75.7*,17.0,-1.9,1.0,-9.9,40.0
Cc1cc(NC(c2ccc(Cl)cc2)c2ccc3cccnc3c2O)no1 (configuration not stated),17.5,4.4,-93.1*,47.7,?,-0.1
Cc1ccc2c(c1)c1c3n2CCN(C(=O)CN2CCN(C)CC2)C3CCC1 (configuration not stated),22.6,-11.7,-5.0,-6.9,-9.2,91.5*
COc1cc(OC)c2ccc(=O)oc2c1C(CCN1CCCCC1)c1ccc(N(C)C)cc1 (configuration not stated),40.2,-13.3,32.7,7.1,17.8,98.6*
N#C/C(=C\c1ccc(Cl)cc1)c1nc2ncccc2[nH]1,30.5,2.1,9.9,20.1,53.7*,/
CN1/C(=C\C(=O)COC(=O)c2ccc(O)c(O)c2)C(C)(C)c2ccccc21,-13.7,8.4,14.2,17.6,33.8,98.8*
COc1cccc(/C(=N/O)C2CC2c2ccc(Cl)cc2)c1 (configuration not stated),28.5,7.0,30.0,2.2,-5.1,-3.4
CCOc1ccc(C(=O)N2CCN(S(=O)(=O)c3cccs3)CC2)c(OCC)c1,-0.6,3.4,7.0,8.6,54.3*,8.8
CCOc1ccc(-c2cc3nc(C4CCN(C(=O)OC(C)(C)C)CC4)c(C(=O)O)cn3n2)cc1,6.0,21.4,31.7,-0.7,-9.2,98.0*
COc1cc(/C=C/C(=O)c2ccc([N+](=O)[O-])o2)ccc1O,/,-0.5,-174.9*,24.5,27.1,?
CCC(OC(=O)c1cccs1)C(=O)NCc1ccco1 (configuration not stated),10.6,-0.2,19.7,1.4,32.2,5.6
Cc1ccc(Cc2nnc(SCC(=O)Nc3ccccc3)n(N)c2=O)cc1,/,0.5,?,-2.5,8.5,97.7*
Cc1ccc(/C=N/n2c(COc3ccccc3)n[nH]c2=S)s1,13.4,-3.9,24.0,-0.2,-2.0,8.0
Cc1ccc(-n2nc(C)c(/C=N/n3c(C)n[nH]c3=S)c2Cl)cc1,8.1,-1.6,15.1,0.6,20.2,-3.4
Cc1sc2nc(CN3CCCCC3)nc(Cl)c2c1C,-11.2,6.3,1.8,-5.8,-15.7,98.0*
COc1cc(OC)cc(-c2nnc(Sc3ccc(C=O)cc3[N+](=O)[O-])o2)c1,46.6,9.5,9.7,88.4,141.8*,/
O=C(c1cnn(C(=O)c2cccc(S(=O)(=O)N3CCOCC3)c2)c1)c1ccccc1O,24.1,4.1,60.1,3.3,-1.9,89.7*
Cc1cc(-c2csc(Nc3ccccn3)n2)ccc1F,19.0,-6.6,4.5,31.4,79.8*,62.2
O=C(COC(=O)CSc1ccc([N+](=O)[O-])cc1)NC1CCCCCCC1,/,0.7,/,-2.3,-2.7,-8.6
Oc1ccc(-c2csc(Nc3ncccn3)n2)c(O)c1,4.2,4.9,22.3,27.6,49.8,17.1
COc1ccccc1C(=O)Nc1nc2cc3c(cc2s1)OCCO3,-8.2,-1.5,-14.0,-2.6,0.9,/
SMILES,PHOSPHO1 inh,core dimer inh,AI-2 QS mod,HSF1 inhib,HSF-1 act,ALR H2O2 inh
C=CCCO[C@@H]1O[C@@H](C)[C@H](O)C[C@H]1O,/,/,/,/,/,1.6
CC(O)[C@H]1CNCCN1CCc1cccc(F)c1 (some centres not stated),/,-20.1,10.4,-2.4,-9.6,-0.6
CCc1ccc(CNC(=O)c2ccc(NC(=O)C3=CSCCO3)cc2)cc1,48.8,5.1,46.5,6.5,11.4,-0.8
COc1cccc(/C=C2\Oc3cc(OCC(=O)N4CCC[C@H]4C(=O)O)ccc3C2=O)c1,44.2,5.0,12.9,3.1,-14.3,?
O=[N+]([O-])c1ccc(N2N=C(c3ccco3)CC2c2ccccc2)cc1 (configuration not stated),27.4,87.4*,23.6,30.5,42.9,-0.1
O=C(NC1CC1)c1ccc(NS(=O)(=O)c2ccc(F)cc2)cc1,/,-2.3,23.3,3.1,0.9,-12.6
O=c1cc(CN2CCN(c3ccccc3O)CC2)nc2sccn12,4.1,27.9,34.9,8.2,41.5,98.6*
CC1(C)C(=O)OC(c2cc(Br)ccc2O)C(C)(C)C1=O (configuration not stated),-21.7,0.2,-0.9,0.9,-4.8,97.9*
CC(C)(C)C(=O)CSc1ncnc2sc3c(c12)CCC3,-8.2,2.3,17.1,6.4,9.0,2.1
O=C(Nc1ccc(N2CCN(C(=O)c3ccco3)CC2)cc1)c1ccco1,45.5,1.0,21.0,3.5,3.5,-48.6
Cc1nc(NC(=O)CC(C)C)sc1-c1csc(Nc2ccc(Cl)cc2Cl)n1,54.9,-5.5,51.8,-4.3,4.4,-2.4
CCOC(=O)c1c(C)oc2c1C(=O)c1ccccc1C2=O,-60.3,-0.2,16.4,5.4,25.7,-27.5
Cc1ccc(N2Cc3ccccc3C2=O)cc1,57.6,-0.5,10.4,18.5,23.7,/
COc1ccc(CCNC(=O)CSc2nc(O)cc(=O)[nH]2)cc1OC,38.3,-2.5,18.7,-4.7,3.7,94.8*
Cc1sc(N)nc1-c1c(C)n(C)c2ccccc12,32.6,/,7.3,-3.9,-2.7,99.1*
Cc1ccc(NC(=O)c2ccc3c(c2)CCN3S(C)(=O)=O)c(C)c1,-16.1,-6.3,/,-2.0,24.9,-6.8
COC(=O)[C@H]1C[C@H]1[C@@H](NC(=O)c1ccc[nH]1)c1ccccc1,/,0.4,29.3,22.5,39.9,-23.8
CC1=NN(c2ccccc2)C(=O)/C1=C\c1ccc(Oc2ccc([N+](=O)[O-])cc2[N+](=O)[O-])cc1,-5.2,61.5*,19.2,24.3,26.0,-16.1
COc1ccccc1CN1CC(C(=O)NC2(c3ccccc3)CC2)CCC1=O (configuration not stated),26.3,0.4,39.7,-7.0,6.4,-6.0
CC(=O)C1=C(c2ccccc2)NC(=O)NC1c1ccc(O)c(O)c1 (configuration not stated),47.7,-0.8,23.5,1.8,-3.5,98.9*
